# Compounds with a hit are over-represented: about 2.4% of the library has one in this group of screens.
# Efa HMGR inh: inhibitors of E. faecalis class II HMGR, primary screen, biochemical, Enterococcus faecalis. HMG-CoA reductase (Enterococcus faecalis, mvaE). purified E. faecalis HMGR, NADPH absorbance 340 nm kinetic. inhibition, % at 10 µM. hit rate 0.41% among 190,000. AID 1066, 2008;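 active means inhibition above a set limit, the median over all tested compounds plus 3 SD, cut at about 9.5% in these data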;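 further: enzyme runs in reverse so mevalonate oxidation gives rising NADPH absorbance; 0% = complete reaction with DMSO and 100% = background rate lacking mevalonate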
# EP2 modulator: EP2 receptor modulators, cAMP readout, primary screen, cell-based, HTRF cAMP, PGE2 stimulation | hit rate 0.83% among 260,000 | AID 940, 2007 | induction, % at 25 µM | EP2-expressing cells, cAMP HTRF FRET, PGE2 co-stimulation;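 active means compounds whose cAMP rise, as percent of the full-agonist control response, exceeds 60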;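 further: rat C6 glioma line stably carrying human EP2 under a CMV promoter; the protocol text gives 20 µM as final concentration; 100% = response of wells given 1 µM PGE2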
# Target sequence (P43116 whole entry, looked up): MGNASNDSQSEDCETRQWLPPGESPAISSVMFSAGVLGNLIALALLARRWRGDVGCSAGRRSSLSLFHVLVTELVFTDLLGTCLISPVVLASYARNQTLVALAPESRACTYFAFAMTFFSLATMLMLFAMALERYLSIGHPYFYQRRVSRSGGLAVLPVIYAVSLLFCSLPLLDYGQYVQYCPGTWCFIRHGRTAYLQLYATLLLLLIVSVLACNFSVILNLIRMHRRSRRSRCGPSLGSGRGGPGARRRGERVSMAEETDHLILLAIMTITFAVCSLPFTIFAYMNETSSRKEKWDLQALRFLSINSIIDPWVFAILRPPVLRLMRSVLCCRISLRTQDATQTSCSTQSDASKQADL
# Tb hexokinase: Trypanosoma brucei hexokinase 1 inhibitors, primary screen, biochemical, G6PDH-coupled NADH absorbance, MLSCN library; hexokinase 1 [Trypanosoma brucei]; recombinant TbHK1, G6PDH-coupled NADH A340; inhibition, % at 10 µM; hit rate 0.11% among 220,000; AID 1430, 2008;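 active means inhibition of 50% or more in the single-dose primary screen; inactive means inhibition below 50%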
# EP2 antag: human EP2 receptor antagonists, primary screen, TR-FRET cAMP, C6 glioma cells; Prostaglandin E2 receptor EP2 subtype (Homo sapiens), P43116; C6 glioma cells expressing human EP2; cells stimulated with saturating PGE2; inhibition, % at 25 µM; hit rate 0.52% among 260,000; AID 1422, 2008;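 active means percent inhibition above 40 after rounding to a whole number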;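 further: rat C6 glioma host cells with rolipram phosphodiesterase inhibitor present; the protocol text gives 20 µM as final concentration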
# MT stabilize HCS: microtubule stabilizers in HeLa cells, primary screen, imaging, high-content imaging; hit rate 0.83% among 200,000; % tubulin-high responders, % at 10 µM; AID 2205, 2009; HeLa tubulin immunostaining HCS, 24 h; share of cells brighter than vehicle mean+2SD;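 active means plate Z-score above 3 for both tubulin-high and condensed-nucleus cell shares, with cell loss under 80%, at 10 µM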;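 further: anti alpha tubulin signal scored within the nucleus-defined area of each cell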
# b-catenin transl: modulators of beta-catenin nuclear translocation, primary screen, imaging, HeLa cells, immunofluorescence, high-content. hit rate 0.3% among 190,000. nuclear translocation activity, % at 5 µM;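 active means nuclear translocation activity above 50% at 5 µM, with a well cell count of 50 or more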;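 further: per-cell ratio of nuclear to cytoplasmic median beta-catenin stain intensity; plate controls were DMSO negative control for no effect and GSK-3 inhibitor IX positive control for full effect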
#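 test system = HeLa cells, endogenous beta-catenin | dosing = single 5 µM dose plus 0.02–20 µM confirmation series | times = compound treatment 24 h, 37°C, 5% CO2 | technique = beta-catenin immunofluorescence imaging with DAPI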
# EP2 cAMP induct: cAMP induction in EP2, EP4, beta2-AR and parental cells, confirmation, counter-screen for EP2 modulator project, cell-based, five parallel assays, C6 glioma, HEK293; shares compounds with EP2 modulator; AID 1080, 2008; hit rate 47% among 1,300; calls only at 20 µM (by protocol); cAMP HTRF induction; plus low (about EC15) PGE2 agonist;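 active means cAMP induction above 50% in the main assay while under 30% in all four parallel counter assays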;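 further: rat C6 glioma cells stably expressing human EP2 receptor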
# G6PDH ctr: Leuconostoc G6PDH inhibition, confirmation, counter-screen for TbHK1 inhibitor project, biochemical, DPI cherry-picked compounds, single concentration; shares compounds with Tb hexokinase; purified G6PDH, NADH absorbance, 1 h; inhibition, % at 10 µM; hit rate 7% among 210; AID 2516, 2010;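 active means at least 50% inhibition in the glucose-6-phosphate dehydrogenase coupled counterscreen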
# TbHK1 rescreen: TbHK1 inhibitor retest, confirmation, biochemical, DPI cherry-picked primary actives. shares compounds with Tb hexokinase. recombinant TbHK1, G6PDH-coupled NADH A340 absorbance. inhibition, % at 10 µM. hit rate 10% among 210. AID 2560, 2010;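 active means inhibition of at least 50% in both of the two screening runs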;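 further: 0% and 100% set by the maximum and minimum signal control wells on each plate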
# The depositor's hits bear a star; i = inactive; . = no result given; ! = a repeat was not active.
SMILES,Efa HMGR inh,EP2 modulator,Tb hexokinase,EP2 antag,MT stabilize HCS,b-catenin transl,G6PDH ctr,TbHK1 rescreen,others
O=C(CNC1CCCCC1)N1CCC2(CC1)OCCO2,-8,73*!,0,7,3,-6,.,.,EP2 cAMP induct=i
O=C(CN1C2CCC1CC(O)(c1ccco1)C2)Nc1ccc2[nH]c(=O)[nH]c2c1 (stereo not drawn),.,19,.,.,.,.,.,.,
Cc1ccc(C2(O)CC(C)N(C)CC2C)cc1 (stereo not drawn),1,-3,53*,13,3,-5,-3,0,
CC(C)Oc1cccc(NC(=O)c2cccn(Cc3ccc4c(c3)OC(F)(F)O4)c2=O)c1,14*,-10,-14,9,1,-1,.,.,
CN(C)CP(=O)(O)CN(C)C=O,-2,-4,51*,-7,4,-2,-6,3,
O=C(CN1C2CCC1CC(O)(c1ccco1)C2)Nc1nccs1 (stereo not drawn),.,-26,.,.,.,.,.,.,
CCCCCCCCCc1ccc(O)cc1,.,55,.,9,.,.,.,.,EP2 cAMP induct=i
Cc1oc2c(c1CC(=O)N(CCN(C)C)Cc1ccc(F)cc1)C(=O)CC(C)(C)C2,.,-60,.,11,.,.,.,.,
O=c1oc2ccccc2c(O)c1C1c2ncccc2-c2c1c(=O)oc1ccccc21 (stereo not drawn),.,-4,.,13,.,.,.,.,
CCCCC[CH2][Hg][n+]1c[nH]c2nc(N)[nH]c(=S)c21,.,-28,.,100*,.,.,.,.,
Cc1nc(CC(=O)N(CCN(C)C)Cc2ccccc2F)cs1,.,-11,.,9,.,.,.,.,
CCOC(=O)N(c1ccccc1)P1(=S)OCC(C)O1 (stereo not drawn),-5,23,53*,4,5,-2,-12,12,
COc1ccc(OC)c(-n2c(O)c(C=NCc3ccc4c(c3)OCO4)c(=O)[nH]c2=O)c1,-5,5,55*,3,5,-1,-2,5,

# Screening data from PubChem.
